Source: PubChem (several laboratories)
CHT inh = inhibitors of human choline transporter CHT. CHT-expressing cells, membrane potential dye, choline response; active compounds read low. B-score at 10 µM. 310,000 tested, 0.86% active. AID 488975, 2010;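 active = B-score over 3 SD under the library average, and starting fluorescence ratio not unusually high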;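 note: choline stimulus applied at its EC90 after an EC20 pre-addition; B-score computed on integrated fluorescence ratio after choline addition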
CHT PAM = CHT positive allosteric modulators, primary screen, cell-based, membrane potential dye, choline EC20. High affinity choline transporter 1 (Homo sapiens), Q9GZV3. CHT-expressing cells; active compounds read high; LV-AA mutant CHT in HEK293 cells. B-score at 10 µM. 310,000 tested, 0.49% active;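 active = initial fluorescence not abnormally high and integrated response B-score, plate-corrected, over 3 SD above library mean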
Lipid droplet = inhibitors of hepatocyte lipid droplet formation, primary screen, imaging, high-throughput imaging, BODIPY stain. inhibition, % at 6.5 µM. 240,000 tested, 0.4% active. AML12 mouse hepatocytes, oleate lipid droplets. AID 1656, 2009;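 active = lipid droplet intensity inhibited by at least 50%, with more than 500 cells counted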
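material = mouse AML12 hepatocyte cell line, fixed after treatment | also added = 100 µM oleic acid challenge | doses = compound at 6.5 µM only | schedule = overnight exposure | technique = Image-based BODIPY and DAPI two-channel analysis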
PHOSPHO1 block = PubChem AID 1565; Phosphoethanolamine/phosphocholine phosphatase (Homo sapiens), Q8TCT1; recombinant PHOSPHO1, absorbance phosphatase assay; inhibition, % at 13.3 µM; 290,000 tested, 1.1% active; in the data active = inhibition above about 60%
Target sequence (Q8TCT1 whole entry, looked up): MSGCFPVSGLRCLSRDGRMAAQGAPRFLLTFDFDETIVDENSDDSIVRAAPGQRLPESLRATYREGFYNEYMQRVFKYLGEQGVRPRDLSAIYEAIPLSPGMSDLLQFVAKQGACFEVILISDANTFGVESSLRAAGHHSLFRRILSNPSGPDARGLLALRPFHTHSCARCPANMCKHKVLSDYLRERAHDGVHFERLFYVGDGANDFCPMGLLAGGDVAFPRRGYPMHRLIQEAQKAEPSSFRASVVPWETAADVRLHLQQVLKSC
HSF1 inh = HSF1 inhibitors in luciferase reporter cells, primary screen, cell-based, NIH3T3, luminescence | NIH3T3-HGL HSE-luciferase, MG132-induced, luminescence 8 h; active compounds read low | activity change, negative = inhibition, % at 7.5 µM (by protocol) | 300,000 tested, 0.77% active | AID 2098, 2009;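 active = more than half of replicate wells show activity change below -50%, luminescence cut by over half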;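 note: luciferase reports HSF-1 transcriptional activity via heat shock element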
HSF1 activator = HSF-1 activators, primary screen, NIH3T3-HGL cells, MG132 stress, luminescence, single point; activation, % at 9 µM; NIH3T3-HGL HSF-1 luciferase reporter, 8 h; 100% = twice DMSO control signal; 300,000 tested, 1.7% active;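 active = mean replicate activation of at least 50% with a set share of replicates each reaching 50%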
A number is an active result; 0 = inactive; ? = inconclusive; - = no result shown. In the library only some 4.9% were active in any assay of this set; here they are far more common.

SMILES | CHT inh | CHT PAM | Lipid droplet | PHOSPHO1 block | HSF1 inh | HSF1 activator
O=c1cc(-c2ccccc2Cl)oc2c(NS(=O)(=O)c3cc(Cl)cc(Cl)c3O)ccc(O)c12 | -9.8 | 0 | 0 | 0 | 0 | 0
Cc1cc2cc(C(c3nnnn3C3CCCC3)N(Cc3cccnc3)Cc3ccco3)c(=O)[nH]c2cc1C (configuration not stated) | 0 | 0 | 0 | 82.6 | 0 | 0
COc1ccc(C(=O)Cn2c(C)nc([N+](=O)[O-])c2Br)cc1 | 0 | 0 | 0 | 0 | 0 | 172
S=c1[nH]nc(-c2cc(-c3ccccc3)n[nH]2)n1/N=C/c1ccccc1 | 0 | 0 | 0 | 0 | 0 | 0
O=C(c1ccco1)N1N=C(c2cccs2)CC1c1ccco1 (configuration not stated) | 0 | 0 | 0 | 0 | 0 | 64
CCOC(=O)N1CCN(c2ccnc3cc(Cl)ccc23)CC1 | 0 | 0 | 0 | 0 | 0 | 0
Cc1nn(C)cc1/C=N\NC(=O)c1ccc2c(c1)c(C)c(C)n2Cc1ccccc1 | 0 | 0 | 0 | 0 | 0 | 128
CC1(C(=O)O)CCC(C(=O)NC2CCCCCC2)C1(C)C (configuration not stated) | 0 | 0 | - | 0 | 0 | 0
CCc1c(O)nc(SCc2nc3ccccc3c(=O)[nH]2)[nH]c1=O | 0 | 0 | 0 | 0 | 0 | 0
Cc1cc(C)c2c(N)c(C(=O)c3ccccc3)sc2n1 | 0 | 0 | 0 | 0 | 0 | 0
C=CCn1cc(C(=O)NCCCOCC)c(=O)c2cc(S(=O)(=O)N(CC)CC)ccc21 | 0 | 0 | - | 0 | 0 | 0
CC1(C)Cc2c(sc3[nH]c(=S)n(Cc4ccccc4)c(=O)c23)CO1 | 0 | 0 | 0 | 76 | 0 | 0
Nc1ccc2c(c1)OC1(CCCC1)O2 | 0 | 0 | 0 | 0 | -89 | 0
O=C(COC(=O)c1cc([N+](=O)[O-])ccc1NCc1ccccc1)NC1CCCc2ccccc21 (configuration not stated) | 0 | 0 | 0 | 0 | 0 | 0
NC(=O)NCC(=O)N1CCC(C(O)(c2ccccc2)c2ccccc2)CC1 | 0 | 0 | 0 | 0 | 0 | 0
CC1CCN(S(=O)(=O)c2ccc(N/N=C(/C#N)C(N)=O)cc2)CC1 | 0 | 0 | - | 76.7 | 0 | 0
CC(O)CN=c1cc(-c2ccccc2)oc2ccc(Cl)cc12 (configuration not stated) | 0 | 0 | - | 0 | 0 | 0
Cc1ccc(S(=O)(=O)NNC(=O)c2sc(NS(=O)(=O)c3ccccc3)nc2C)cc1 | 0 | 0 | 0 | 0 | 0 | 0
CS(=O)(=O)Nc1ccccc1C(=O)NCCSCc1ccccc1 | 0 | 0 | 0 | 0 | 0 | 0
CSC1=NC2C(N1)N(C)C(=O)N2C (configuration not stated) | 0 | 0 | 0 | 78.3 | 0 | 0
Nc1nnnn1/N=C\c1ccc(Cl)c([N+](=O)[O-])c1 | 0 | 0 | - | 0 | 0 | ?
c1c2c(cc3sc(N4CCOCC4)nc13)OCO2 | 0 | 0 | - | 93.4 | 0 | 0
CC(=O)Nc1ccc(-c2ccc(NC(C)=O)cc2)cc1 | 0 | 0 | 0 | 0 | 0 | 0
CCc1ccc(C2=NN(C(C)=O)C(c3ccco3)C2)cc1 (configuration not stated) | 0 | 0 | 0 | 0 | 0 | 74
CCCCCNC(=O)C(C)Sc1ccc(Cl)cc1 (configuration not stated) | 0 | 0 | 0 | 0 | 0 | 0
SMILES | CHT inh | CHT PAM | Lipid droplet | PHOSPHO1 block | HSF1 inh | HSF1 activator
Cc1cc(C)n(CCCN2CCC(C(=O)Nc3cccc(-c4cccc(F)c4)c3)CC2)n1 | 0 | 0 | 0 | 0 | 0 | 0
O=C(c1ccc2c(=O)n(C3CCCC3)c(=S)[nH]c2c1)N1CCc2ccccc21 | 0 | 0 | - | 62.6 | 0 | 91.2
COC(=O)c1ccc(CN2CCN(CCC(C)C)C(CCO)C2)cc1 (configuration not stated) | 0 | 0 | 0 | 0 | 0 | 0
COc1ccc2[nH]c(=O)c(-c3nnn(-c4ccc(Cl)nc4)n3)cc2c1 | 0 | 0 | - | - | 0 | 0
Cc1cc(C(=O)Nc2ccc3ccccc3c2)c(C)o1 | 0 | 0 | 0 | 0 | 0 | 65.8
Cc1oc(S(=O)(=O)N2CCCCC2)cc1NC(=O)Nc1ccccc1 | 0 | 0 | 0 | 0 | 0 | 0
Cc1ccsc1C1C=C(c2cccc(Br)c2)Nc2ncnn21 (configuration not stated) | 0 | 0 | - | 61.5 | 0 | 0
Cc1ccc(C(=O)CCC(=O)OCC(=O)Nc2c(C)nn(-c3ccccc3)c2C)cc1 | 0 | 0 | - | - | 0 | 0
CSC1=NCCN1C(=O)c1cccc(Br)c1 | 0 | 0 | - | 0 | 0 | 0
O=C(CCCn1c(=S)[nH]c2ccc(Br)cc2c1=O)NCC1CCCO1 (configuration not stated) | 0 | 0 | - | 0 | 0 | 72
COC(=O)CSc1nnc(SCc2ccc(Cl)cc2)s1 | 0 | 0 | 0 | 0 | 0 | 0
CN(C)c1ccc(P(=O)(OC2CCCCC2)C(O)c2cccnc2)cc1 (configuration not stated) | 0 | 0 | - | 0 | 0 | 0
O=[N+]([O-])c1ccc(Sc2cccc3cccnc23)c2cccnc12 | 0 | 0 | 0 | 0 | 0 | 110.2
COc1ccc(NC(=O)C#Cc2ccccc2)cc1 | 0 | 0 | 0 | 0 | 0 | 54.2
CCOc1ccc(CNC(=O)CCS(=O)(=O)c2ccc3c(c2)oc(=O)n3C)cc1 | 0 | 0 | 0 | 0 | -76.2 | 0
CCOC(=O)c1cnn(-c2ccc(C(C)C)cc2)c1NC(=O)C1CCC1 | 0 | 0 | - | 0 | 0 | 0
C=CCC1(CC=C)CCCN1C(=O)c1cc(COc2cccc(C(F)(F)F)c2)on1 | 0 | 0 | 0 | 61 | 0 | 0
COc1ccc2nc(SCc3ccccc3C)nc(C)c2c1 | 0 | 0 | 0 | 0 | 0 | 54.9
COC(=O)c1ccccc1NC(=O)c1cccs1 | 0 | 0 | 0 | 0 | 0 | 0
CCC(Sc1nc2n[nH]c(C)c2c(=N)n1-c1cccc(Cl)c1)C(=O)NCCOC (configuration not stated) | 0 | 0 | - | 0 | 0 | 0
Cc1c(C)n(CCCN(C)C)c2ncnc(Nc3ccccc3)c12 | 0 | 0 | 0 | 0 | 0 | 0
c1ccc(N2CCN(c3nc4cc5c(cc4s3)OCO5)CC2)cc1 | 0 | 0 | 0 | 0 | 0 | 71.9
CCOc1ccc(NC(=O)C(C)SC(N)=O)cc1 (configuration not stated) | 0 | 0 | - | 0 | -60.2 | 0
O=C(NC(=S)Nc1ccc(Cc2ccncc2)cc1)c1ccccc1F | 0 | 0 | 0 | 63 | 0 | 0
O=Cc1c(-c2ccc(Cl)cc2)oc2ccc(O)cc12 | 0 | 0 | - | - | -55.1 | 0
CC(=O)Oc1ccc(Cn2cnc3cc4ccccc4cc32)cc1 | 0 | 0 | 0 | 0 | 0 | 67.5
